Columns and labels:
Format in all cases: functional
[1] = tested on: T47D; assay: Growth inhibition of human T47D cells at 10 uM after 48 hrs by sulforhodamine B assay; conditions: read-out: GI
Method in brief: (§1)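 NCI-60 panel, adherent cells grown in RPMI 1640 with 5% FBS and 2 mM L-glutamine, plated at 5000–40,000 cells/well and preincubated 24 h at 37 °C, 5% CO2. 10 µM final compound from DMSO stock, triplicate wells, 48 h. Fixed with cold TCA (10% final, 60 min, 4 °C) and stained with 0.4% SRB. Absorbance read at 515 nm; growth calculated against time-zero and control wells.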

[2] = tested on: MDA-MB-231; assay: Growth inhibition of human MDA-MB-231 cells at 10 uM after 48 hrs by sulforhodamine B assay; conditions: MDA-MB-231, 48 h, read-out: GI
Method in brief: (§2)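 Run at NCI on the 60-line panel. Cells grown in RPMI 1640 with 5% FBS and 2 mM L-glutamine, plated at 5000–40,000 cells/well by doubling time, and held 24 h at 37 °C before dosing. Drug (DMSO stock) given at a single final 10 µM in triplicate wells for 48 h. Adherent cells fixed with cold TCA (10% final), suspension cells with 16% TCA. SRB stain read at 515 nm. Percent growth from Tz, C and Ti.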

[3] = tested on: K562; assay: Growth inhibition of human K562 cells at 10 uM after 48 hrs by sulforhodamine B assay; conditions: K562, 48 h, read-out: GI; method in brief: as §2
[4] = Growth inhibition of human RPMI8226 cells at 10 uM after 48 hrs by sulforhodamine B assay; conditions: RPMI-8226, 48 h, read-out: GI; method in brief: as §2
[5] = tested on: SR; assay: Growth inhibition of human SR cells at 10 uM after 48 hrs by sulforhodamine B assay; conditions: read-out: GI
Method in brief: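 NCI-60 screen. Cells were grown in RPMI 1640 with 5% FBS and 2 mM L-glutamine, plated at 5000–40,000 cells/well and held 24 h at 37 °C, 5% CO2. Single 10 µM final dose from DMSO stock, triplicate wells, 48 h. Settled cells were fixed with 80% TCA (16% final) and stained with 0.4% SRB. Dye was solubilized in 10 mM Tris and read at 515 nm. Growth was calculated against time-zero and untreated wells.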

[6] = Growth inhibition of human HOP92 cells at 10 uM after 48 hrs by sulforhodamine B assay; conditions: HOP-92, 48 h, read-out: GI; method in brief: as §2
[7] = tested on: NCI-H23; assay: Growth inhibition of human NCI-H23 cells at 10 uM after 48 hrs by sulforhodamine B assay; conditions: NCI-H23, 48 h, read-out: GI; method in brief: as §2
[8] = tested on: NCI-H322M; assay: Growth inhibition of human NCI-H322M cells at 10 uM after 48 hrs by sulforhodamine B assay; conditions: read-out: GI; method in brief: as §2
[9] = Growth inhibition of human COLO205 cells at 10 uM after 48 hrs by sulforhodamine B assay; conditions: COLO 205, 48 h, read-out: GI; method in brief: as §2
[10] = Growth inhibition of human HCC2998 cells at 10 uM after 48 hrs by sulforhodamine B assay; conditions: HCC 2998, 48 h, read-out: GI; method in brief: as §2
[11] = Growth inhibition of human HCT116 cells at 10 uM after 48 hrs by sulforhodamine B assay; conditions: HCT-116, 48 h, read-out: GI; method in brief: as §2
[12] = tested on: HT-29; assay: Growth inhibition of human HT-29 cells at 10 uM after 48 hrs by sulforhodamine B assay; conditions: HT-29, 48 h, read-out: GI; method in brief: as §2
[13] = Growth inhibition of human SF268 cells at 10 uM after 48 hrs by sulforhodamine B assay; conditions: SF-268, 48 h, read-out: GI; method in brief: as §2
[14] = Growth inhibition of human SF295 cells at 10 uM after 48 hrs by sulforhodamine B assay; conditions: SF-295, 48 h, read-out: GI; method in brief: as §2
[15] = Growth inhibition of human SF539 cells at 10 uM after 48 hrs by sulforhodamine B assay; conditions: SF-539, 48 h, read-out: GI; method in brief: as §2
[16] = Growth inhibition of human SNB19 cells at 10 uM after 48 hrs by sulforhodamine B assay; conditions: SNB-19, 48 h, read-out: GI; method in brief: as §2
[17] = Growth inhibition of human SNB75 cells at 10 uM after 48 hrs by sulforhodamine B assay; conditions: SNB-75, 48 h, read-out: GI; method in brief: as §2
[18] = tested on: U-251; assay: Growth inhibition of human U251 cells at 10 uM after 48 hrs by sulforhodamine B assay; conditions: U-251, 48 h, read-out: GI; method in brief: as §1
[19] = tested on: MDA-MB-435; assay: Growth inhibition of human MDA-MB-435 cells at 10 uM after 48 hrs by sulforhodamine B assay; conditions: MDA-MB-435, 48 h, read-out: GI; method in brief: as §2
[20] = tested on: SK-MEL-28; assay: Growth inhibition of human SK-MEL-28 cells at 10 uM after 48 hrs by sulforhodamine B assay; conditions: SK-MEL-28, 48 h, read-out: GI; method in brief: as §2
[21] = tested on: SK-MEL-5; assay: Growth inhibition of human SK-MEL-5 cells at 10 uM after 48 hrs by sulforhodamine B assay; conditions: SK-MEL-5, 48 h, read-out: GI; method in brief: as §2
[22] = Growth inhibition of human UACC257 cells at 10 uM after 48 hrs by sulforhodamine B assay; conditions: UACC-257, 48 h, read-out: GI; method in brief: as §1
[23] = Growth inhibition of human IGROV1 cells at 10 uM after 48 hrs by sulforhodamine B assay; conditions: IGROV-1, 48 h, read-out: GI; method in brief: as §2
[24] = Growth inhibition of human OVCAR4 cells at 10 uM after 48 hrs by sulforhodamine B assay; conditions: OVCAR-4, 48 h, read-out: GI; method in brief: as §2
[25] = Growth inhibition of human OVCAR5 cells at 10 uM after 48 hrs by sulforhodamine B assay; conditions: OVCAR-5, 48 h, read-out: GI; method in brief: as §2
[26] = Growth inhibition of human OVCAR8 cells at 10 uM after 48 hrs by sulforhodamine B assay; conditions: OVCAR-8, 48 h, read-out: GI; method in brief: as §2
[27] = Growth inhibition of human NCI-ADR-RES cells at 10 uM after 48 hrs by sulforhodamine B assay; conditions: read-out: GI; method in brief: as §2
[28] = Growth inhibition of human SKOV3 cells at 10 uM after 48 hrs by sulforhodamine B assay; conditions: SK-OV-3, 48 h, read-out: GI; method in brief: as §2
[29] = tested on: A498; assay: Growth inhibition of human A498 cells at 10 uM after 48 hrs by sulforhodamine B assay; conditions: A498, 48 h, read-out: GI; method in brief: as §2
[30] = Growth inhibition of human Caki1 cells at 10 uM after 48 hrs by sulforhodamine B assay; conditions: CAKI-1, 48 h, read-out: GI; method in brief: as §2
[31] = Growth inhibition of human RXF393 cells at 10 uM after 48 hrs by sulforhodamine B assay; conditions: RXF 393, 48 h, read-out: GI; method in brief: as §2
[32] = tested on: SN12C; assay: Growth inhibition of human SN12C cells at 10 uM after 48 hrs by sulforhodamine B assay; conditions: read-out: GI; method in brief: as §2
[33] = Growth inhibition of human DU145 cells at 10 uM after 48 hrs by sulforhodamine B assay; conditions: DU-145, 48 h, read-out: GI; method in brief: as §2
[34] = tested on: MCF7; assay: Growth inhibition of human MCF7 cells at 10 uM after 48 hrs by sulforhodamine B assay; conditions: MCF7, 48 h, read-out: GI; method in brief: as §2

SMILES | inhibition of growth at 10 µM [1] | inhibition of growth at 10 µM [2] | inhibition of growth at 10 µM [3] | inhibition of growth at 10 µM [4] | inhibition of growth at 10 µM [5] | inhibition of growth at 10 µM [6] | inhibition of growth at 10 µM [7] | inhibition of growth at 10 µM [8] | inhibition of growth at 10 µM [9] | inhibition of growth at 10 µM [10] | inhibition of growth at 10 µM [11] | inhibition of growth at 10 µM [12] | inhibition of growth at 10 µM [13] | inhibition of growth at 10 µM [14] | inhibition of growth at 10 µM [15] | inhibition of growth at 10 µM [16] | inhibition of growth at 10 µM [17] | inhibition of growth at 10 µM [18] | inhibition of growth at 10 µM [19] | inhibition of growth at 10 µM [20] | also measured
COc1ccc(Cc2nnc(Nc3ccc(C#N)cc3)c3ccccc23)cc1 | 50% | < 30% | < 30% | < 30% | < 30% | 36% | < 30% | < 30% | < 30% | < 30% | < 30% | < 30% | < 30% | < 30% | < 30% | < 30% | < 30% | < 30% | < 30% | < 30% | inhibition of growth at 10 µM [21]: < 30%; inhibition of growth at 10 µM [22]: < 30%; inhibition of growth at 10 µM [23]: < 30%; inhibition of growth at 10 µM [24]: < 30%; inhibition of growth at 10 µM [25]: < 30%; inhibition of growth at 10 µM [26]: < 30%; inhibition of growth at 10 µM [27]: < 30%; inhibition of growth at 10 µM [28]: < 30%; inhibition of growth at 10 µM [29]: 30%; inhibition of growth at 10 µM [30]: < 30%; inhibition of growth at 10 µM [31]: < 30%; inhibition of growth at 10 µM [32]: < 30%; inhibition of growth at 10 µM [33]: < 30%; inhibition of growth at 10 µM [34]: < 30%
COc1ccc(Cc2nnc(Nc3ccc(NC(=O)Nc4ccc(C#N)cc4)cc3)c3ccccc23)cc1 | 48% | 63% | 50% | 95% | 43% | < 30% | < 30% | < 30% | < 30% | < 30% | 44% | 45% | < 30% | 86% | 67% | 43% | 57% | 63% | < 30% | 45% | inhibition of growth at 10 µM [21]: < 33%; inhibition of growth at 10 µM [22]: < 30%; inhibition of growth at 10 µM [23]: 46%; inhibition of growth at 10 µM [24]: < 30%; inhibition of growth at 10 µM [25]: < 30%; inhibition of growth at 10 µM [26]: < 30%; inhibition of growth at 10 µM [27]: < 30%; inhibition of growth at 10 µM [28]: 37%; inhibition of growth at 10 µM [29]: 54%; inhibition of growth at 10 µM [30]: < 30%; inhibition of growth at 10 µM [31]: 110%; inhibition of growth at 10 µM [32]: < 30%; inhibition of growth at 10 µM [33]: < 30%; inhibition of growth at 10 µM [34]: 45%

From ChEMBL document CHEMBL3779892, “Increasing the binding affinity of VEGFR-2 inhibitors by extending their hydrophobic interaction with the active site: Design, synthesis and biological evaluation of 1-substituted-4-(4-methoxybenzyl)phthalazine derivatives” (Eur J Med Chem, 2016)
